Where a name gives a salt, the structure may show the parent alone.
How the values were obtained:
[1] = Cytotoxicity against human HepG2 cells after 24 hrs by MTT assay; assay type: cell-based
Method in brief: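 Hep G2A16 hepatoma cells kept in RPMI1640 with 5% FBS and gentamicin, trypsinised and plated at 4×10^4 cells/well, then left 18 h at 37 °C before dosing. Compounds were given in triplicate at four serial-dilution concentrations starting at 1000 µg/mL, with final DMSO 0.01%, for 24 h at 37 °C. MTT (6 mg/mL in PBS) was added for 1 h 30 min, solubilised in DMSO and read at 570 nm. Cytotoxic concentration was taken from the dose–response curve.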

PANC-1 = assay: Growth inhibition against human PANC1 cells after 72 hrs by inverted microscopy; assay type: functional; conditions: PANC-1, 72 h
Method in brief: (§1)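 Cells seeded at 2×10^4 cells/well in MEM10FCS containing compound at the test concentrations and exposed continuously for 72 h at 37 °C, 10% CO₂, 98% humidity. Untreated control wells were counted daily to confirm exponential growth. Cells were stained with crystal violet and inspected by inverted microscope, and inhibition was judged against controls. GI50 (50% growth inhibition) is the mean of duplicate wells.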

LoVo = assay: Growth inhibition against human LoVo cells after 72 hrs by inverted microscopy; assay type: functional; method in brief: as §1
Plasmodium falciparum = assay: Antiplasmodial activity against chloroquine-resistant Plasmodium falciparum W2 infected in human erythrocytes assessed as inhibition of parasite growth after 24 hrs by [3H]hypoxanthine incorporation assay; assay type: functional, organism-based
Method in brief: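 Ring-stage parasites, sorbitol-synchronised, in human O-negative erythrocytes in RPMI with 10% human plasma; plated at 1% parasitemia, 1% haematocrit. Compounds diluted from DMSO stocks in hypoxanthine-free medium, final DMSO 0.002%. After 24 h, [3H]-hypoxanthine (0.5 μCi/well) added for another 18 h at 37 °C. Incorporation compared with drug-free controls, IC50 by linear interpolation. Three experiments, each in triplicate.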

K562 = assay: Growth inhibition against human K562 cells after 72 hrs by inverted microscopy; assay type: functional; conditions: K562, 72 h; method in brief: as §1
[2] = Growth inhibition against human IGROV-ET cells after 72 hrs by inverted microscopy; assay type: functional; method in brief: as §1
[3] = Growth inhibition against human IGROV cells after 72 hrs by inverted microscopy; assay type: functional; method in brief: as §1
HeLa = assay: Growth inhibition against human HeLa cells after 72 hrs by inverted microscopy; assay type: functional; method in brief: as §1
HT-29 = assay: Growth inhibition against human HT-29 cells after 72 hrs by inverted microscopy; assay type: functional; conditions: HT-29, 72 h; method in brief: as §1
[4] = Growth inhibition against human LoVo/DX cells after 72 hrs by inverted microscopy; assay type: functional; method in brief: as §1
[5] = Selectivity index, ratio of CC50 for human HepG2 cells to IC50 for chloroquine-resistant Plasmodium falciparum W2 infected in human erythrocytes; assay type: functional
Method in brief: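 HepG2 hepatoma cells in RPMI1640 with 5% FBS, 4×10^4 cells/well, allowed 18 h at 37 °C. Four serial dilutions from 1000 µg/mL, final DMSO 0.01%, in triplicate, for 24 h at 37 °C. Cytotoxic concentration taken from the dose–response curve, then divided by the antiplasmodial IC50.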

Compound	CC50 at 24 h [1] [µM]	GI50 (PANC-1) [µM]	GI50 (LoVo) [µM]	IC50 (Plasmodium falciparum) [µM]	GI50 (K562) [µM]	GI50 [2] [µM]	GI50 [3] [µM]	GI50 (HeLa) [µM]	GI50 (HT-29) [µM]	GI50 [4] [µM]	Ratio CC50/IC50 [5]
CCN(CC)CCCC(C)Nc1ccnc2cc(Cl)ccc12 (stereo not given) [CHLOROQUINE]	504										
COC(=O)[C@]1(C)CCC[C@@]2(C)C3=CC[C@H]4C[C@@]3(CC[C@H]12)CC4CO (mixture of isomers)		> 9.02	> 9.02	33.1	> 9.02	> 9.02	> 9.02	> 9.02	> 9.02	> 9.02	
COC(=O)[C@]1(C)CCC[C@@]2(C)[C@@H]3CC[C@H]4C[C@@]3(CC[C@@H]21)C[C@H]4C=O		> 9.02	> 9.02		> 9.02	> 9.02	> 9.02	> 9.02	> 9.02	> 9.02	
COC(=O)[C@]1(C)CCC[C@@]2(C)[C@@H]3CC[C@H]4C[C@]3(C=C4C)CC[C@@H]21	44.9	> 9.48	> 9.48	8.8	> 9.48	> 9.48	> 9.48	> 9.48	> 9.48	> 9.48	5.1
C=C1C[C@@]23CC[C@@H]4[C@](C)(C(=O)O)CCC[C@@]4(C)C2=CC[C@@H]1C3 [GRANDIFLORENIC ACID]				23.3							
COC(=O)[C@]1(C)CCC[C@@]2(C)[C@@H]3[C@@H](O)C[C@H]4C[C@@]3(CC[C@@H]21)C[C@@H]4CO		> 8.56	> 8.56	> 143	> 8.56	> 8.56	> 8.56	> 8.56	> 8.56	> 8.56	
COC(=O)[C@]1(C)CCC[C@@]2(C)[C@@H]3[C@H](O)C[C@H]4C[C@@]3(CC[C@@H]21)C[C@@H]4CO		> 8.56	> 8.56	> 143	> 8.56	> 8.56	> 8.56	> 8.56	> 8.56	> 8.56	
C=C1[C@H]2CC[C@H]3[C@]4(C)CCC[C@@](C)(C(=O)OC)[C@H]4CC[C@]3(C2)[C@H]1O		> 9.02	8.21	8.4	> 9.02	> 9.02	7.52	7.04	7.4	> 9.02	
C[C@@]1(C(=O)O)CCC[C@@]2(C)C3=CC[C@H]4C[C@@]3(CC[C@H]12)C[C@]41CO1		> 9.48	> 9.48		> 9.48	> 9.48	> 9.48	> 9.48	> 9.48	> 9.48	
COC(=O)[C@]1(C)CCC[C@]2(C)[C@@H]1CC[C@@]13C[C@H](C[C@H]4O[C@]412)[C@@]1(CO1)C3	1240	> 8.66	> 8.66	10.4	> 8.66	> 8.66	> 8.66	> 8.66	> 8.66	> 8.66	119.1
COC(=O)[C@]1(C)CCC[C@@]2(C)[C@@H]3CC[C@H]4C[C@@]3(CC[C@@H]21)C[C@@H]4C=O		> 9.02	8.69		8.18	> 9.02	> 9.02	> 9.02	> 9.02	> 9.02	
COC(=O)[C@]1(C)CCC[C@@]2(C)[C@@H]3CC[C@H]4C[C@@]3(CC[C@@H]21)[C@@H](O)[C@@H]4C		> 9.02	> 9.02	34.7	> 9.02	> 9.02	8.34	> 9.02	> 9.02	> 9.02	
COC(=O)[C@]1(C)CCC[C@@]2(C)[C@@H]3CC[C@H]4C[C@@]3(CC[C@@H]21)C[C@]41CO1	111	> 9.02	> 9.02	9.6	> 9.02	> 9.02	> 9.02	> 9.02	> 9.02	> 9.02	11.5
COC(=O)[C@]1(C)CCC[C@@]2(C)[C@@H]3CC[C@H]4C[C@@]3(CC[C@@H]21)C[C@@H]4C1NCCCN1				5.4							
C=C1C[C@@]23CC[C@H]4[C@@](C)(CCC[C@@]4(C)C(=O)OC)[C@@H]2CC[C@H]1C3	32.2	> 9.48	> 9.48	8.2	> 9.48	> 9.48	8.44	> 9.48	> 9.48	> 9.48	3.9
C[C@@]1(C(=O)O)CCC[C@@]2(C)C3=CC[C@@H]4C[C@@]3(CC[C@H]12)CC4=O				> 157							
COC(=O)[C@]1(C)CCC[C@@]2(C)[C@@H]3CC[C@H]4C[C@@]3(CC[C@@H]21)C[C@@H]4C(=O)O				> 144							
C=C1C[C@@]23CC[C@H]4[C@@](C)(CCC[C@@]4(C)C(=O)O)[C@@H]2CC[C@@H]1C3 [KAURENOIC ACID]	192	> 9.92	> 9.92	21.1	> 9.92	> 9.92	> 9.92	> 9.92	> 9.92	> 9.92	9.1
COC(=O)[C@]1(C)CCC[C@@]2(C)[C@@H]3CC[C@@H]4C[C@@]3(CC[C@@H]21)C[C@@H]4CO		> 9.02	> 9.02		> 9.02	7.23	> 9.02	> 9.02	> 9.02	> 9.02	
COc1cccc2c1C(=O)c1c(O)c3c(c(O)c1C2=O)C[C@@](O)(C(=O)CO)C[C@@H]3O[C@H]1C[C@H](N)[C@H](O)[C@H](C)O1 [DOXORUBICIN HYDROCHLORIDE]		0.24	0.24		0.17	6.17	0.11	0.17	0.15	2.21	

From ChEMBL document CHEMBL2331420, “Synthesis, cytotoxicity and antiplasmodial activity of novel ent-kaurane derivatives” (Eur J Med Chem, 2013)
